# Shown are actives, neighbours in structure and some others; about 2.5% of the full set was active somewhere.
# PRMT1 inh – PRMT1 methyltransferase inhibitors, primary screen, biochemical, fluorescence polarization; inhibition, % at 2.79 µM; recombinant PRMT1, activity-based probe fluorescence polarization; Protein arginine N-methyltransferase 1 (Homo sapiens), Q99873; actives 1.3% (n = 370,000);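 active = inhibition above about 21% made by adding two undisclosed values, limit read from the data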
# GSTO1 inh – inhibitors of recombinant GSTO1, primary screen, counter-screen for RBBP9 inhibitor project, biochemical, fluorescence polarization; Glutathione S-transferase omega-1 (Homo sapiens), P78417; activity-based probe fluorescence polarization; inhibition, % at 5.96 µM; actives 1.1% (n = 300,000); AID 1974, 2009;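 active = inhibition above the campaign mean inhibition plus 3 SD, cut at about 35% in these data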;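 note: 0% = GSTO1-1 with DMSO and 100% = wells lacking GSTO1-1 enzyme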
# eLon inh – inhibitors of E. coli Lon protease, primary screen, biochemical, fluorescence polarization | AID 602123, 2011 | purified E. coli Lon protease | inhibition, % at 7.94 µM | actives 0.42% (n = 360,000); in the data active = inhibition above about 13%, passing the limit was not always enough;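 note: 0% = enzyme with probe and DMSO and 100% = no enzyme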
# TDP2 absorb – human TDP2 enzyme inhibitors, primary screen, biochemical, epi absorbance, recombinant enzyme | Tyrosyl-DNA phosphodiesterase 2 (Homo sapiens), O95551 | T5PNP hydrolysis, p-nitrophenol absorbance 415 nm | inhibition, % at 12.8 µM | actives 0.34% (n = 370,000) | AID 720702, 2013;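 active = inhibition above the mean of all tested compounds plus 3 SD, set per campaign, cut at about 25% in these data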;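 note: 0% = DMSO with enzyme and 100% = buffer with substrate but no TDP2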
#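 Assay system: Recombinant human TDP2 | Quantity: 120 nM TDP2 per well | Incubation: 2 h at 37 °C | Signal: Epi absorbance | Evaluation: Percent inhibition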
# PAD4 inh – human PAD4 inhibitors, primary screen, biochemical, fluorescence polarization, 1536-well format. actives 0.41% (n = 330,000). AID 485272, 2010. recombinant PAD4, RCA probe fluorescence polarization. inhibition, % at 6.36 µM;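 active = percent inhibition above a cutoff equal to the mean of all tested compounds plus 3 SD, cut at about 15% in these data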;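 note: 0% = PAD4 with RCA probe and DMSO and 100% = probe without PAD4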
# Target sequence (Q9UM07 whole entry, looked up): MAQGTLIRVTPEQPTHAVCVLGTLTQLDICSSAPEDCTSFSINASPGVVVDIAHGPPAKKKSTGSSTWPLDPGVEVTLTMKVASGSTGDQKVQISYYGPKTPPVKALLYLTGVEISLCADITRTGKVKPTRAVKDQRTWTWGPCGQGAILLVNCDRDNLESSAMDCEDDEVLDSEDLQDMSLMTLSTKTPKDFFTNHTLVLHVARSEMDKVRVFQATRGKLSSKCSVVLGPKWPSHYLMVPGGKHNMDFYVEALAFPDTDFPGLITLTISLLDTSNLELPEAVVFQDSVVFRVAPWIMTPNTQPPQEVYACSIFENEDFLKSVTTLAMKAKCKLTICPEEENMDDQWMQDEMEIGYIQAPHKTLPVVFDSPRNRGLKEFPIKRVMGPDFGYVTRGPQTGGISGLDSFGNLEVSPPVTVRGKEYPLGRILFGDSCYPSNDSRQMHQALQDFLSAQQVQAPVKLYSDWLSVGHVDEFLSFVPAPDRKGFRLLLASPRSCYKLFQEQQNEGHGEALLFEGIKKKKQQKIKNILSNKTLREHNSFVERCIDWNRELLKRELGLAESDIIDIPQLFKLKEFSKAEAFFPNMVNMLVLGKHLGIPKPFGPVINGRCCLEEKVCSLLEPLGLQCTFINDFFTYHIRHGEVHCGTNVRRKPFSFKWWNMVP
# PRMT1 inh conf – PRMT1 methyltransferase inhibitors, confirmation, biochemical, fluorescence polarization, triplicate; shares compounds with PRMT1 inh; recombinant His-PRMT1, activity-based probe fluorescence polarization; inhibition, % at 2.79 µM; actives 42% (n = 3,300); AID 687036, 2013;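 active = mean inhibition across replicates above the hit cutoff derived for the earlier primary screen, cut at about 22% in these data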
# An asterisk follows results filed as active; . = no result given.
SMILES,PRMT1 inh,GSTO1 inh,eLon inh,TDP2 absorb,PAD4 inh,PRMT1 inh conf
O=C(O)C1C(C(=O)O)C2(Cl)C(Cl)=C(Cl)C1(Cl)C2(Cl)Cl (stereo not drawn),6,.,4,10,3,.
Cc1cc(N2CCCCC2)ccc1C=C1C(=O)N(C)C(=S)N(C)C1=O,29*,-10,-11,-10,-10,22*
CN1CCN(c2cccc3c2C(=O)c2ccccc2C3=O)CC1,13,.,-1,-12,.,.
COP(=O)(OC)C(C)NC(=O)OCc1ccccc1 (stereo not drawn),0,.,.,10,.,.
CN1C(=O)/C(=C/C=C/c2ccco2)C(=O)NC1=S,40*,17,-94,11,-13,57*
CN1C(=O)C(=Cc2cn(CC#N)c3ccccc23)C(=O)N(C)C1=O,32*,.,-55,-2,.,11
COc1ccc(/C=C2/C(=O)NC(=O)N(Cc3ccco3)C2=O)cc1,.,23,.,.,-4,.
CN1C(=O)C(=Cc2cn(CC(=O)N3CCCC3)c3ccccc23)C(=O)N(C)C1=O,32*,11,-25,-10,-3,-4
CN(C)c1ccc2c(c1)N=C(c1ccco1)OP2(=S)N1CCOCC1 (stereo not drawn),26*,15,1,1,-1,50*
O=C1NC(=O)N(Cc2ccccc2)C(=O)/C1=C/N1CCCc2ccccc21,28*,33,-38,-3,-1,-8
[Cl][Pt+2][Cl].[NH-]C1CCCCC1[NH-] (stereo not drawn),47*,6,-10,5,2,8
Cc1ccc(OCCn2cccc2/C=C2/C(=O)NC(=O)N(Cc3ccco3)C2=O)cc1,32*,6,-85,20,-7,12
COc1cccc(NC2=NCCS2)c1,4,.,.,-1,.,.
CC[C@@H](CO)NC(=O)[C@@H]1C=C2c3cccc4[nH]cc(c34)C[C@H]2N(C)C1,30*,.,45,9,.,19
O=C1CC(N2CCC(n3c(=O)[nH]c4ccccc43)CC2)C(=O)N1c1ccc(F)cc1 (stereo not drawn),45*,-10,-15,-17,0,3
O=C(CN1CCCC1=O)Nc1ccccc1,-1,5,0,-10,-3,.
O=P(Nc1ccccc1)(Oc1ccccc1)Oc1ccccc1,82*,0,6,-14,6,2
CN=C(SCc1ccccc1)c1c(O)n(C)c(=O)n(C)c1=O,1,12,5,13,-8,.
C=CCOC(=O)C1C(C(=O)O)C2(Cl)C(Cl)=C(Cl)C1(Cl)C2(Cl)Cl (stereo not drawn),64*,.,-4,7,.,6
CCc1ccc(N2C(=O)NC(=O)/C(=C\c3cccn3CCOc3ccc(C(C)C)cc3)C2=O)cc1,0,-2,-14,8,-2,.
OCCNc1c2c(nc3ccccc13)CCCC2,0,3,-5,0,-4,.
CCCCN1C(=O)/C(=C/c2ccc(N3CCCCCC3)cc2)C(=O)NC1=S,.,-8,.,.,-15,.
Cc1ccc(S(=O)(=O)Oc2ccccc2C=C2C(=O)N(C)C(=O)N(C)C2=O)cc1,30*,10,4,-6,2,-1
Cc1cc(OCCN2CC2)c2ccccc2n1,.,-5,.,.,2,.
COC(=O)C1=C[C@H]([C@@H](C)[C@H](OC)c2ccccc2Br)[C@@H]2[C@H]1c1ccccc1N2C,-3,.,.,-5,.,.
SMILES,PRMT1 inh,GSTO1 inh,eLon inh,TDP2 absorb,PAD4 inh,PRMT1 inh conf
C=CCN=C(SCC(=O)c1ccc(Cl)cc1)c1c(O)n(C)c(=O)n(C)c1=O,29*,4,5,-10,2,31*
Cc1ccc(/C=C2\C(=O)NC(=S)N(c3cccc(F)c3)C2=O)o1,29*,1,-72,13,-18,57*
Cc1cc(N2CCNC[C@H]2C)ccc1N1CC[C@H](O)C1,41*,.,.,-1,.,-2
C=C1C(=O)O[C@@H]2C[C@@H](C)[C@@H]3C=CC(=O)[C@@]3(C)[C@@H](OC(=O)CC(=O)O[C@H]3[C@@H]4C(=C)C(=O)O[C@@H]4C[C@@H](C)[C@@H]4C=CC(=O)[C@]43C)[C@H]12,29*,-17,-5,-8,-12,26*
CN1CC[C@@H]2CN[C@H](c3ccccc3)C[C@@H]21,3,.,.,-3,.,.
COc1ccccc1N1C(=O)NC(=O)/C(=C/c2ccc3c(c2)Cc2ccccc2-3)C1=O,8,13,-15,-4,-4,.
Cn1cccc1/C=C1\C(=O)NC(=O)N(Cc2ccco2)C1=O,31*,.,-44,12,.,22*
CCCNC(=O)c1c(N)n(Cc2ccco2)c2nc3ccccc3nc12,.,17,.,.,-15,.
COC(=O)C1=C(c2cccc(C#N)c2)C[C@@H]2CC[C@H]1N2C(=O)NCCOc1ccccc1Cl,2,.,0,2,0,.
O=C1NC(=O)N(Cc2ccco2)C(=O)/C1=C/C=C/c1ccco1,61*,28,-104,1,-6,13
O=C(NC1CCCCC1)N1Cc2cc(Br)ccc2-n2nncc2C1,-3,.,.,10,.,.
c1ccc(NC2=NCCCS2)cc1,-5,.,-4,0,.,.
CNc1cc(Cl)c2nonc2c1[N+](=O)[O-],57*,.,-4,2,.,25*
CS(=O)(=O)c1ccc(C2=C(CNC(=O)c3nccs3)[C@H]3CC[C@@H](C2)N3Cc2ccccc2)cc1,-2,.,-1,-11,.,.
CC1(CCCc2ccc(N(CCCl)CCCl)cc2)NC(=O)NC1=O (stereo not drawn),-2,.,-1,-2,.,.
COC(=O)C1=C(c2ccc(OC(F)(F)F)cc2)C[C@@H]2CC[C@H]1N2C(=O)N1CCCCC1,1,.,-9,-8,-1,.
O=[N+]([O-])c1ccc(O)c([N+](=O)[O-])c1,-3,3,-5,-11,1,.
Cc1cccc(N2C(=O)NC(=O)/C(=C\C=C\c3ccco3)C2=O)c1,36*,-2,-81,-1,-7,1
O=C1NC(=O)N(Cc2ccccc2)C(=O)/C1=C\C=C\c1ccco1,36*,11,-173,-20,-12,1
CN1C(=O)C(=Cc2ccc(Sc3ccccc3)o2)C(=O)N(C)C1=S,36*,-43,-13,-1,-17,76*
N#Cc1c(/N=C/c2c(O)n(Cc3ccco3)c(=O)[nH]c2=O)sc2c1CCCC2,26*,35,-142,11,-1,6
